Assay results from ChEMBL document CHEMBL1122906, “Improved antagonists of luteinizing hormone-releasing hormone modified in position 7” (1985).
Square brackets hold non-standard residues; d marks the D form. Peptide text beside a SMILES is read from it. dPhe(4-Cl) = N[C@H](Cc1ccc(Cl)cc1)C(=O)O; d2Nal = N[C@H](Cc1ccc2ccccc2c1)C(=O)O

Legend:
Format in all cases: functional
Rattus norvegicus [1] = species on record: Rattus norvegicus; test: Percent anti-ovulatory activity in Sprague-Dawley rats against percent of 11 rats that did not ovulate at dose 1 microg
Outline: (§1)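 Antiovulatory activity was tested in Sprague-Dawley rats using the standard rat antiovulatory assay. Analogues were given in a 40% propylene glycol-saline vehicle at the stated microgram dose. The value is the percentage of the (n) rats in each group in which ovulation was blocked.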

Rattus norvegicus [2] = species on record: Rattus norvegicus; test: Percent anti-ovulatory activity in Sprague-Dawley rats against percent of 9 rats that did not ovulate at dose 1 microg; outline: as §1
Rattus norvegicus [3] = species on record: Rattus norvegicus; test: Percent anti-ovulatory activity in Sprague-Dawley rats against percent of 13 rats that did not ovulate at dose 7.5 microg; outline: as §1
Rattus norvegicus [4] = species on record: Rattus norvegicus; test: Percent anti-ovulatory activity in Sprague-Dawley rats against percent of 10 rats that did not ovulate at dose 1 microg; outline: as §1
Rattus norvegicus [5] = species on record: Rattus norvegicus; test: Percent anti-ovulatory activity in Sprague-Dawley rats against percent of 8 rats that did not ovulate at dose 50 microg; outline: as §1
Rattus norvegicus [6] = species on record: Rattus norvegicus; test: Percent anti-ovulatory activity in Sprague-Dawley rats against percent of 10 rats that did not ovulate at dose 0.5 microg; outline: as §1
Rattus norvegicus [7] = species on record: Rattus norvegicus; test: Percent anti-ovulatory activity in Sprague-Dawley rats against percent of 8 rats that did not ovulate at dose 3 microg; outline: as §1
Rattus norvegicus [8] = species on record: Rattus norvegicus; test: Percent anti-ovulatory activity in Sprague-Dawley rats against percent of 9 rats that did not ovulate at dose 3 microg; outline: as §1
Rattus norvegicus [9] = species on record: Rattus norvegicus; test: Percent anti-ovulatory activity in Sprague-Dawley rats against percent of 13 rats that did not ovulate at dose 1 ug; outline: as §1
Rattus norvegicus [10] = species on record: Rattus norvegicus; test: Percent anti-ovulatory activity in Sprague-Dawley rats against percent of 12 rats that did not ovulate at dose 3 microg; outline: as §1
Rattus norvegicus [11] = species on record: Rattus norvegicus; test: Percent anti-ovulatory activity in Sprague-Dawley rats against percent of 13 rats that did not ovulate at dose 0.5 microg; outline: as §1
Rattus norvegicus [12] = species on record: Rattus norvegicus; test: Percent anti-ovulatory activity in Sprague-Dawley rats against percent of 7 rats that did not ovulate at dose 3 microg; outline: as §1
Rattus norvegicus [13] = species on record: Rattus norvegicus; test: Percent anti-ovulatory activity in Sprague-Dawley rats against percent of 10 rats that did not ovulate at dose 50 microg; outline: as §1
Rattus norvegicus [14] = species on record: Rattus norvegicus; test: Percent anti-ovulatory activity in Sprague-Dawley rats against percent of 10 rats that did not ovulate at dose 3 ug; outline: as §1
Rattus norvegicus [15] = species on record: Rattus norvegicus; test: Percent anti-ovulatory activity in Sprague-Dawley rats against percent of 11 rats that did not ovulate at dose 0.5 ug; outline: as §1
Rattus norvegicus [16] = species on record: Rattus norvegicus; test: Percent anti-ovulatory activity in Sprague-Dawley rats against percent of 10 rats that did not ovulate at dose 1 ug; outline: as §1
Rattus norvegicus [17] = species on record: Rattus norvegicus; test: Percent anti-ovulatory activity in Sprague-Dawley rats against percent of 10 rats that did not ovulate at dose 3 microg; outline: as §1
Rattus norvegicus [18] = species on record: Rattus norvegicus; test: Percent anti-ovulatory activity in Sprague-Dawley rats against percent of 8 rats that did not ovulate at dose 1 microg; outline: as §1
Rattus norvegicus [19] = species on record: Rattus norvegicus; test: Percent anti-ovulatory activity in Sprague-Dawley rats against percent of 5 rats that did not ovulate at dose 1 microg; outline: as §1
Rattus norvegicus [20] = species on record: Rattus norvegicus; test: Percent anti-ovulatory activity in Sprague-Dawley rats against percent of 11 rats that did not ovulate at dose 3 microg; outline: as §1

`CC(=O)N[C@H](Cc1ccc2ccccc2c1)C(=O)N[C@H](Cc1ccc2ccccc2c1)C(=O)N[C@H](Cc1c[nH]c2ccccc12)C(=O)N[C@@H](CO)C(=O)N[C@@H](Cc1ccc(O)cc1)C(=O)N[C@H](CCCN=C(N)N)C(=O)N[C@@H](CC(C)C)C(=O)N[C@@H](CCCN=C(N)N)C(=O)N1CCC[C@H]1C(=O)N[C@H](C)C(N)=O` gave an Activity (Rattus norvegicus [1]) of 0%.

With `CC(=O)N[C@H](Cc1ccc2ccccc2c1)C(=O)N[C@H](Cc1ccc2ccccc2c1)C(=O)N[C@H](Cc1c[nH]c2ccccc12)C(=O)N[C@@H](CO)C(=O)N[C@@H](Cc1ccc(O)cc1)C(=O)N[C@H](CCCN=C(N)N)C(=O)N[C@@H](Cc1ccc(O)cc1)C(=O)N[C@@H](CCCN=C(N)N)C(=O)N1CCC[C@H]1C(=O)N[C@H](C)C(N)=O` the Activity (Rattus norvegicus [2]) was 11%.

`CC(=O)N[C@H](Cc1ccc2ccccc2c1)C(=O)N[C@H](Cc1ccc(Cl)cc1)C(=O)N[C@H](Cc1c[nH]c2ccccc12)C(=O)N[C@@H](CO)C(=O)N[C@@H](Cc1ccc(O)cc1)C(=O)N[C@H](CCCN=C(N)N)C(=O)N[C@@H](CCCCN)C(=O)N[C@@H](CCCN=C(N)N)C(=O)N1CCC[C@H]1C(=O)N[C@H](C)C(N)=O` gave an Activity (Rattus norvegicus [3]) of 0%.

With `CC(=O)N[C@H](Cc1ccc(Cl)cc1)C(=O)N[C@H](Cc1ccc(Cl)cc1)C(=O)N[C@H](Cc1c[nH]c2ccccc12)C(=O)N[C@@H](CO)C(=O)N[C@@H](Cc1ccc(O)cc1)C(=O)N[C@H](CCCN=C(N)N)C(=O)N[C@@H](Cc1ccccc1)C(=O)N[C@@H](CCCN=C(N)N)C(=O)N1CCC[C@H]1C(=O)N[C@H](C)C(N)=O` (Ac-[dPhe(4-Cl)][dPhe(4-Cl)][dW]SY[dR]FRP[dA]-NH2) the Activity (Rattus norvegicus [4]) was 20%.

In the case of `CC(=O)N[C@H](Cc1ccc2ccccc2c1)C(=O)N[C@@H]1CSSC[C@@H](C(=O)N[C@@H](CCCN=C(N)N)C(=O)N2CCC[C@H]2C(=O)N[C@H](C)C(N)=O)NC(=O)[C@@H](CCCN=C(N)N)NC(=O)[C@H](Cc2ccc(O)cc2)NC(=O)[C@H](CO)NC(=O)[C@@H](Cc2c[nH]c3ccccc23)NC1=O`, the Activity (Rattus norvegicus [5]) is reported as 0%.

`CC(=O)N[C@H](Cc1ccc2ccccc2c1)C(=O)N[C@H](Cc1ccc(Cl)cc1)C(=O)N[C@H](Cc1c[nH]c2ccccc12)C(=O)N[C@@H](CO)C(=O)N[C@@H](Cc1ccc(O)cc1)C(=O)N[C@H](CCCN=C(N)N)C(=O)N[C@@H](Cc1c[nH]c2ccccc12)C(=O)N[C@@H](CCCN=C(N)N)C(=O)N1CCC[C@H]1C(=O)N[C@H](C)C(N)=O` showed an Activity (Rattus norvegicus [6]) of 10% and an Activity (Rattus norvegicus [7]) of 85%.

Work on `CC(=O)N[C@H](Cc1ccc2ccccc2c1)C(=O)N[C@H](Cc1ccc(Cl)cc1)C(=O)N[C@H](Cc1c[nH]c2ccccc12)C(=O)N[C@@H](CO)C(=O)N[C@@H](Cc1ccc(O)cc1)C(=O)N[C@H](CCCN=C(N)N)C(=O)N[C@@H](CC(C)C)C(=O)N[C@@H](CCCN=C(N)N)C(=O)N1CCC[C@H]1C(=O)N[C@H](C)C(N)=O` (Ac-[d2Nal][dPhe(4-Cl)][dW]SY[dR]LRP[dA]-NH2) yielded an Activity (Rattus norvegicus [8]) of 100% and an Activity (Rattus norvegicus [9]) of 77%.

`CC(=O)N[C@H](Cc1ccc2ccccc2c1)C(=O)N[C@H](Cc1ccc(Cl)cc1)C(=O)N[C@H](Cc1c[nH]c2ccccc12)C(=O)N[C@@H](CO)C(=O)N[C@@H](Cc1ccc(O)cc1)C(=O)N[C@H](CCCN=C(N)N)C(=O)N[C@@H](Cc1ccc(Cl)cc1)C(=O)N[C@@H](CCCN=C(N)N)C(=O)N1CCC[C@H]1C(=O)N[C@H](C)C(N)=O` showed an Activity (Rattus norvegicus [10]) of 100% and an Activity (Rattus norvegicus [1]) of 9%.

For `CC(=O)N[C@H](Cc1ccc2ccccc2c1)C(=O)N[C@H](Cc1ccc(Cl)cc1)C(=O)N[C@H](Cc1c[nH]c2ccccc12)C(=O)N[C@@H](CO)C(=O)N[C@@H](Cc1ccc(O)cc1)C(=O)N[C@H](CCCN=C(N)N)C(=O)N[C@@H](Cc1ccc(O)cc1)C(=O)N[C@@H](CCCN=C(N)N)C(=O)N1CCC[C@H]1C(=O)N[C@H](C)C(N)=O`, the Activity (Rattus norvegicus [2]) was 89%, the Activity (Rattus norvegicus [11]) was 31% and the Activity (Rattus norvegicus [12]) was 100%.

For `CC(=O)N[C@H](Cc1ccc2ccccc2c1)C(=O)N[C@H](Cc1ccc(Cl)cc1)C(=O)N[C@@H]1CSSC[C@@H](C(=O)N[C@@H](CCCN=C(N)N)C(=O)N2CCC[C@H]2C(=O)N[C@H](C)C(N)=O)NC(=O)[C@@H](CCCN=C(N)N)NC(=O)[C@H](Cc2ccc(O)cc2)NC(=O)[C@H](CO)NC1=O`, the Activity (Rattus norvegicus [13]) was 0%.

Compound `CC(=O)N[C@H](Cc1ccc2ccccc2c1)C(=O)N[C@H](Cc1ccc(Cl)cc1)C(=O)N[C@H](Cc1c[nH]c2ccccc12)C(=O)N[C@H]1CSSC[C@@H](C(=O)N[C@@H](CCCN=C(N)N)C(=O)N2CCC[C@H]2C(=O)N[C@H](C)C(N)=O)NC(=O)[C@@H](CCCN=C(N)N)NC(=O)[C@H](Cc2ccc(O)cc2)NC1=O` has an Activity (Rattus norvegicus [5]) of 0%.

`CC(=O)N[C@H](Cc1ccc2ccccc2c1)C(=O)N[C@H](Cc1ccc(Cl)cc1)C(=O)N[C@H](Cc1c[nH]c2ccccc12)C(=O)N[C@@H](CO)C(=O)N[C@@H](Cc1ccc(O)cc1)C(=O)N[C@H](CCCN=C(N)N)C(=O)N[C@H](C(=O)N[C@@H](CCCN=C(N)N)C(=O)N1CCC[C@H]1C(=O)N[C@H](C)C(N)=O)[C@@H](C)O` showed an Activity (Rattus norvegicus [14]) of 20%.

`CC(=O)N[C@H](Cc1ccc2ccccc2c1)C(=O)N[C@H](Cc1ccc(Cl)cc1)C(=O)N[C@H](Cc1c[nH]c2ccccc12)C(=O)N[C@@H](CO)C(=O)N[C@@H](Cc1ccc(O)cc1)C(=O)N[C@H](CCCN=C(N)N)C(=O)N[C@@H](Cc1ccccc1)C(=O)N[C@@H](CCCN=C(N)N)C(=O)N1CCC[C@H]1C(=O)N[C@H](C)C(N)=O` (Ac-[d2Nal][dPhe(4-Cl)][dW]SY[dR]FRP[dA]-NH2) gave an Activity (Rattus norvegicus [15]) of 64%.

`CC(=O)N[C@H](Cc1ccc2ccccc2c1)C(=O)N[C@H](Cc1ccc(Cl)cc1)C(=O)N[C@H](Cc1c[nH]c2ccccc12)C(=O)N[C@@H](CO)C(=O)N[C@@H](Cc1ccc(O)cc1)C(=O)N[C@H](CCCN=C(N)N)C(=O)N[C@@H](Cc1ccc(F)cc1)C(=O)N[C@@H](CCCN=C(N)N)C(=O)N1CCC[C@H]1C(=O)N[C@H](C)C(N)=O` showed an Activity (Rattus norvegicus [7]) of 75% and an Activity (Rattus norvegicus [16]) of 0%.

`CC(=O)N[C@H](Cc1ccc2ccccc2c1)C(=O)N[C@H](Cc1ccc(Cl)cc1)C(=O)N[C@H](Cc1c[nH]c2ccccc12)C(=O)N[C@@H](CO)C(=O)N[C@@H](Cc1ccc(O)cc1)C(=O)N[C@H](CCCN=C(N)N)C(=O)N[C@@H](Cc1ccc2ccccc2c1)C(=O)N[C@@H](CCCN=C(N)N)C(=O)N1CCC[C@H]1C(=O)N[C@H](C)C(N)=O` was tested, and the Activity (Rattus norvegicus [17]) was 100% and the Activity (Rattus norvegicus [6]) was 0%.

`CC(=O)N[C@H](Cc1ccc2ccccc2c1)C(=O)N[C@H](Cc1ccc(Cl)cc1)C(=O)N[C@H](Cc1c[nH]c2ccccc12)C(=O)N[C@@H](CO)C(=O)N[C@@H](Cc1ccc(O)cc1)C(=O)N[C@H](CCCN=C(N)N)C(=O)N(C)[C@@H](Cc1ccccc1)C(=O)N[C@@H](CCCN=C(N)N)C(=O)N1CCC[C@H]1C(=O)N[C@H](C)C(N)=O` gave an Activity (Rattus norvegicus [8]) of 11% and an Activity (Rattus norvegicus [18]) of 13%.

`CC(=O)N[C@H](Cc1ccc2ccccc2c1)C(=O)N[C@H](Cc1ccc(Cl)cc1)C(=O)N[C@H](Cc1c[nH]c2ccccc12)C(=O)N[C@@H](CO)C(=O)N[C@H]1CSSC[C@@H](C(=O)N[C@@H](CCCN=C(N)N)C(=O)N2CCC[C@H]2C(=O)N[C@H](C)C(N)=O)NC(=O)[C@@H](CCCN=C(N)N)NC1=O` was tested, and the Activity (Rattus norvegicus [5]) was 0%.

`CC(=O)N[C@H](Cc1ccc2ccccc2c1)C(=O)N[C@H](Cc1ccc(Cl)cc1)C(=O)N[C@H](Cc1c[nH]c2ccccc12)C(=O)N[C@@H](CO)C(=O)N[C@@H](Cc1ccc(O)cc1)C(=O)N[C@H](CCCN=C(N)N)C(=O)N[C@@H](Cc1c(F)c(F)c(F)c(F)c1F)C(=O)N[C@@H](CCCN=C(N)N)C(=O)N1CCC[C@H]1C(=O)N[C@H](C)C(N)=O` gave an Activity (Rattus norvegicus [19]) of 20% and an Activity (Rattus norvegicus [20]) of 100%.

Compound `CC(=O)N[C@H](Cc1ccc2ccccc2c1)C(=O)N[C@H](Cc1ccc(Cl)cc1)C(=O)N[C@H](Cc1c[nH]c2ccccc12)C(=O)N[C@@H](CO)C(=O)N[C@@H](Cc1ccc(O)cc1)C(=O)N[C@H](CCCN=C(N)N)C(=O)N[C@@H](Cc1ccc(C)cc1)C(=O)N[C@@H](CCCN=C(N)N)C(=O)N1CCC[C@H]1C(=O)N[C@H](C)C(N)=O` has an Activity (Rattus norvegicus [2]) of 22%.
